Most compounds without a hit are left out; they make up all but 5.9% or so of the library.
Pf Dd2 growth: blocks growth of Plasmodium falciparum Dd2 parasites | P. falciparum Dd2 growth, SYBR Green, 72 h; stronger effect = lower value | activity change, % at 10 µM | 94,000 compounds, 2.3% hits; in the data active = activity change below about -80%; inconclusive = no clear call, values can overlap the other calls
IDH1 mut inh: blocks human IDH1 R132H reductase activity | diaphorase/resazurin fluorescence, 60 min | 70,000 compounds, 0.18% hits | O75874 | inhibition, % at 10 µM; in the data active = inhibition above about 34%; inconclusive = no clear call, values can overlap the other calls; inactive = below about 11%;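 also: 0% = DMSO and 100% = no enzyme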
Target sequence (O75874 whole entry R132H): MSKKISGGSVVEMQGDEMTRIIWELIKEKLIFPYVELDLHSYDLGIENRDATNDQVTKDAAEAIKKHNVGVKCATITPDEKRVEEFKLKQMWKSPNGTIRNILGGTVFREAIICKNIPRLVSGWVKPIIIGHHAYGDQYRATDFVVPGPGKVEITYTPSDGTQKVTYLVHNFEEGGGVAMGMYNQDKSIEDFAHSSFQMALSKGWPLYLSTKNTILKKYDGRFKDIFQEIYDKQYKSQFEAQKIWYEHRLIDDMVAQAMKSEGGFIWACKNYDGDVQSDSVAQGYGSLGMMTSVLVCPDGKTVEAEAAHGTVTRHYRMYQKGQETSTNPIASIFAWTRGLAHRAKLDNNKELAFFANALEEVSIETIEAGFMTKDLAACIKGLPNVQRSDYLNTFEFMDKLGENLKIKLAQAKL
GASC1 inh: inhibitors of human demethylase GASC-1 KDM4C; Q9H3R0; 96,000 compounds, 0.15% hits; AID 720574; inhibition, % at 12.5 µM; GST-KDM4C 2-372, H3K9me3 peptide, LANCE TR-FRET;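 active = mean replicate inhibition above about 25%, with at least 55% of replicates also reaching it, limit read from the data, passing the limit was not always enough; inconclusive = only one of those two conditions met; inactive = neither condition met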
Target sequence (Q9H3R0 2-372 limits assumed): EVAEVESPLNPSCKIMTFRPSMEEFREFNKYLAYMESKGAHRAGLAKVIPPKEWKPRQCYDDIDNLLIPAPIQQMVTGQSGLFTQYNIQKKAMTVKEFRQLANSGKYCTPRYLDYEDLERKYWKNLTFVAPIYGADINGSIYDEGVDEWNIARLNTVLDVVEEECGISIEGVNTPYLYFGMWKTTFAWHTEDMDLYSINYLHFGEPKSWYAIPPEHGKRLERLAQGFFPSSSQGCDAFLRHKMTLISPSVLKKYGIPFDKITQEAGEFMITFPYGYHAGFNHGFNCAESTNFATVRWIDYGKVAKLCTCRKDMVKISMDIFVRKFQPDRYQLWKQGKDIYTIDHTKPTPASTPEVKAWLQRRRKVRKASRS
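Compound: one test concentration per compound; Material: GST-GASC-1 enzyme fragment 2-372; Amount: GASC-1 enzyme at 10 nM final in reaction; Also added: H3K9me3 peptide substrate, Fe(II), 2-oxoglutarate; Technique: LANCE TR-FRET; Times: 30 min demethylation and 1 h detection at room temperature.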
T cruzi growth-1: blocks T. cruzi growth in NIH3T3 culture. T. cruzi beta-gal in NIH3T3, GalScreen luminescence, 90 h. 77,000 compounds, 5.9% hits. inhibition, % at 8.34 µM;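 active = mean inhibition above about 93%, with at least 55% of replicates each passing it, limit read from the data, passing the limit was not always enough; inconclusive = only one of those two conditions holds; inactive = neither condition holds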
T cruzi growth-2: inhibitors of T. cruzi proliferation; shares compounds with T cruzi growth-1; T. cruzi beta-gal in NIH3T3, GalScreen luminescence, 90 h; inhibition, % at 8.35 µM; 5,600 compounds, 72% hits; AID 651739;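 active = mean replicate inhibition above about 95% and at least 55% of replicates individually reaching it, limit read from the data; inconclusive = only one of the two criteria is met; inactive = neither criterion is met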
T cruzi growth-3: blocks T. cruzi growth in NIH3T3 host cells | 5,600 compounds, 21% hits | T. cruzi beta-gal in NIH3T3, GalScreen luminescence, 90 h | inhibition, % at 2.09 µM | AID 651740 | shares compounds with T cruzi growth-1;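 active = mean inhibition above about 95%, with at least 55% of replicates also reaching it, limit read from the data; inconclusive = meets just one of the two conditions; inactive = meets neither condition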;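 also: plate controls were neutral control median for no effect and positive control median for full effect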
NIH3T3 tox: kills mouse NIH/3T3 fibroblasts. shares compounds with T cruzi growth-1. NIH/3T3 viability, CellTiter-Glo ATP luminescence, 90 h. cytotoxicity (signal decrease), % at 8.35 µM. 5,600 compounds, 14% hits. AID 651742;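 active = mean signal decrease across replicates above about 35% based on untreated-well scatter, with enough replicates individually passing, limit read from the data; inconclusive = no rule stated though some were filed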;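 also: 0% = median of neutral control wells and 100% = median of positive control wells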
NIH3T3 tox 2: NIH/3T3 (mouse) viability loss | 5,600 compounds, 56% hits | inhibition, % at 24.9 µM | shares compounds with T cruzi growth-1 | AID 651744 | NIH/3T3 viability, CellTiter-Glo ATP luminescence, 90 h;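 active = mean loss of cell viability signal at or above a set limit, and enough replicates individually reaching it; inconclusive = meets only the mean limit or only the replicate share; inactive = meets neither condition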;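 also: 0% = median of neutral control wells and 100% = median of positive control wells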
An asterisk follows results filed as active; ? = inconclusive; / = not tested or not shown; ! = a repeat was not active.

SMILES | Pf Dd2 growth | IDH1 mut inh | GASC1 inh | T cruzi growth-1 | T cruzi growth-2 | T cruzi growth-3 | NIH3T3 tox | NIH3T3 tox 2
CCCC#Cc1ccc([C@H]2[C@@H](CO)N3CCCCN(CC4CCOCC4)C[C@H]23)cc1 | -53.1 | / | 0.4 | 124.4* | 93.0 | 78.4 | 30.1 | 100.8*
C[C@H]1CN([C@@H](C)CO)C(=O)c2cc(NC(=O)Cc3ccccc3)ccc2O[C@@H]1CN(C)S(C)(=O)=O | 8.4 | -0.1 | 15.8 | 59.1 | / | / | / | /
C[C@H](CO)N1C[C@H](C)[C@@H](CN(C)C(=O)CCCN(C)C)OCCCC[C@H](C)Oc2ccc(NC(=O)C3CCCCC3)cc2C1=O | 23.3 | / | 16.8 | -16.3 | / | / | / | /
O=C(C[C@H]1CC[C@H]2[C@@H](COC[C@@H](O)CN2Cc2ccc3c(c2)OCO3)O1)Nc1ccc(-c2ccccc2)cc1 | -39.8 | / | 4.2 | 112.7* | 99.0* | 84.5 | 30.6 | 69.4*
CO[C@@H]1CN(C)C(=O)c2cc(NS(=O)(=O)c3ccccc3)ccc2OC[C@H](C)N(Cc2nccs2)C[C@@H]1C | -21.9 | 0.3 | -1.0 | 110.5* | 73.8 | 2.0 | 18.3 | 44.8*
COc1ccc(NC(=O)N(C)C[C@H]2OCCCC[C@@H](C)Oc3ccc(NC(=O)c4ccncc4)cc3C(=O)N([C@H](C)CO)C[C@@H]2C)cc1 | 32.3 | / | 2.8 | 48.4 | / | / | / | /
C[C@H](NC(=O)C[C@H]1C=C[C@H](NC(=O)C2CCOCC2)[C@H](CO)O1)c1ccccc1 | 1.7 | -0.1 | 0.5 | 97.7* | -12.7 | -76.8 | -3.4 | -14.4
N#C[C@H]1[C@H](c2ccc(C3=CCCCC3)cc2)[C@@H](CO)N1C(=O)NC1CCCCC1 | -20.2 | / | 1.5 | 103.8* | 103.6* | 80.1 | -2.1 | 77.1*
CS(=O)(=O)N1[C@H](C#N)[C@H](c2ccc(C#CC3CCCCC3)cc2)[C@@H]1CO | -42.0 | / | -0.2 | ? | 100.9* | 107.5* | 2.0 | 42.2*
COc1cccc(NC(=O)N2[C@H](CO)[C@@H](c3ccccc3)[C@H]2CNCC(C)C)c1 | -77.0 | / | -3.0 | 71.7 | / | / | / | /
C[C@@H]1CCCCO[C@@H](CN(C)C(=O)C2CCCCC2)[C@H](C)CN([C@@H](C)CO)C(=O)c2cc(NS(=O)(=O)c3ccccc3)ccc2O1 | -1.0 | 0.4 | 1.0 | 56.9 | / | / | / | /
Cc1ccc(S(=O)(=O)Nc2ccc3c(c2)C(=O)N([C@@H](C)CO)C[C@@H](C)[C@H](CN(C)S(=O)(=O)c2ccc(C)cc2)OCCCC[C@H](C)O3)cc1 | -63.9 | / | -2.9 | ? | 106.1* | 69.2 | 5.9 | 57.8*
C[C@H]1CN([C@@H](C)CO)S(=O)(=O)c2ccc(C3=CCCC3)cc2O[C@H]1CN(C)Cc1cncnc1 | -46.0 | 1.0 | 0.0 | 6.6 | / | / | / | /
O=C(C[C@H]1CC[C@@H]2[C@H](COC[C@H](O)CN2S(=O)(=O)c2cccc(F)c2)O1)Nc1ccc(-c2ccccc2)cc1 | -27.1 | / | -0.1 | 101.2* | 97.8* | 88.1 | 43.9* | 103.8*
CCCC#Cc1ccc([C@@H]2[C@@H](C#N)N(C(=O)C3CCCCC3)[C@@H]2CO)cc1 | 8.6 | / | 0.0 | 103.4* | 99.6* | 91.2 | 2.4 | 14.1
CCC(=O)N1CCCCN2[C@H](CO)[C@H](c3ccc(/C=C/c4ccccc4)cc3)[C@@H]2C1 | 20.5 | / | -3.5 | 113.0* | 108.4* | 81.7 | 48.4* | 45.0*
C[C@H](CO)N1C[C@H](C)[C@H](CN(C)C(=O)c2ccccc2)Oc2cc(/C=C/c3ccccc3)ccc2S1(=O)=O | -77.7 | -0.3 | / | 126.6* | 100.7* | 77.7 | 24.4 | 14.2
COc1ccc(NC(=O)N(C)C[C@@H]2Oc3cc(C#CCC(C)C)ccc3S(=O)(=O)N([C@H](C)CO)C[C@@H]2C)cc1 | -66.3 | -10.5 | -3.8 | 104.2* | 100.7* | 91.9 | 27.4 | 63.5*
CO[C@H](CN(C)S(=O)(=O)c1cccc(Cl)c1)[C@H](C)CN([C@@H](C)CO)S(=O)(=O)c1ccc(Cl)cc1 | -16.6 | -0.3 | -3.2 | 86.1 | / | / | / | /
C[C@@H]1CCCCO[C@H](CN(C)C(=O)Cc2ccccc2)[C@H](C)CN([C@@H](C)CO)C(=O)c2cc(NC(=O)Nc3cccc4ccccc34)ccc2O1 | -57.0 | / | -1.6 | 101.2* | 104.6* | 56.9 | -36.8 | 2.3
COc1ccccc1C(=O)Nc1ccc2c(c1)C(=O)N(C)[C@H]1CC[C@H](CC(=O)Nc3cccc(C(C)C)c3)O[C@@H]1CO2 | / | / | 0.4 | ? | 105.8* | 67.5 | 30.2 | 23.4
COc1ccc2c3c([nH]c2c1)[C@H](CO)N(Cc1ccccc1F)CC31CN(C)C1 | -53.4 | / | 0.0 | / | / | / | / | /
CNC[C@@H]1Oc2ccc(NS(=O)(=O)c3ccc(F)cc3)cc2CC(=O)N([C@H](C)CO)C[C@@H]1C | 5.3 | / | -0.8 | / | / | / | / | /
O=S(=O)(c1cccs1)N1CCCCN2[C@@H](CO)[C@@H](c3ccc(C4=CCCCC4)cc3)[C@@H]2C1 | -63.3 | / | / | 75.8 | / | / | / | /
C[C@@H]1CCCCO[C@H](CN(C)C(=O)Cc2ccccc2)[C@@H](C)CN([C@@H](C)CO)C(=O)c2cc(N(C)C)ccc2O1 | -21.9 | -2.4 | -0.1 | 96.8* | 45.7 | 27.3 | -39.9 | -13.4
SMILES | Pf Dd2 growth | IDH1 mut inh | GASC1 inh | T cruzi growth-1 | T cruzi growth-2 | T cruzi growth-3 | NIH3T3 tox | NIH3T3 tox 2
C/C=C/c1ccc([C@H]2[C@@H](CO)N3CCCCN(CCC(F)(F)F)C[C@@H]23)cc1 | -7.1 | / | -1.1 | 85.2 | / | / | / | /
C[C@H]1CN([C@@H](C)CO)S(=O)(=O)c2ccc(-c3cccc(F)c3)cc2O[C@@H]1CN(C)C(=O)c1cccc(F)c1 | -54.2 | 2.2 | -1.7 | 83.3 | / | / | / | /
O=C(c1cccc(F)c1)N1CCCCN2[C@H](CO)[C@@H](c3ccc(-c4ccncc4)cc3)[C@H]2C1 | 17.4 | / | 1.0 | 67.1 | / | / | / | /
O=C(C1CC1)N1CCCCN2[C@@H](CO)[C@H](c3ccc(-c4cccc(F)c4)cc3)[C@@H]2C1 | 23.0 | / | 0.5 | ? | 99.7* | 87.2 | 22.3 | 37.4*
Cc1noc(C)c1NC(=O)N(C)C[C@@H]1Oc2c(NC(=O)CCCCCC(=O)Nc3ccccc3N)cccc2C(=O)N([C@@H](C)CO)C[C@@H]1C | 30.5 | 0.4 | 0.5 | / | / | / | / | /
CN(C)C(=O)c1cccc(-c2ccc([C@H]3[C@H](CO)N4CCCCN(C(=O)C5CCC5)C[C@@H]34)cc2)c1 | 6.0 | / | -1.4 | 101.7* | 99.4* | ? | 10.4 | 11.0
C[C@H]1CN([C@@H](C)CO)C(=O)c2c(c3ccccc3n2C)-c2ccccc2CO[C@H]1CN(C)C(=O)Nc1ccc2c(c1)OCO2 | -63.4 | / | -0.7 | 71.7 | / | / | / | /
C[C@@H]1CN([C@H](C)CO)S(=O)(=O)c2ccc(/C=C/c3ccccc3)cc2O[C@H]1CN(C)C(=O)c1ccccc1 | -78.9 | -3.8 | / | 127.7* | 110.7* | 86.6 | 15.8 | 99.7*

High-throughput results deposited in PubChem BioAssay by Broad Institute.
